Data as given in ChEMBL document CHEMBL1123825, “Synthesis and activity profiles of new dermorphin-(1-4) peptide analogues” (J Med Chem, 1987).
Non-standard residues stand in square brackets, D forms with d. Residues, ends and D or L forms follow the SMILES beside them. ξ: configuration not given here. Met(O) = CS(=O)CC[C@H](N)C(=O)O; ξA = CC(N)C(=O)O; Sar = CNCC(=O)O

Key:
[1] = system: Mus musculus; assay: The compound was evaluated for the analgesic activity by tail-flick test after icv administration of compound in mouse; value ranges from 12.6-41.7; type: functional
[2] = molecular target: Mu-type opioid receptor (Cavia porcellus, UniProt P97266); assay: Evaluated for the inhibition of [3H]DAGO binding to mu-receptor of guinea pig brain
Sequence of Mu-type opioid receptor (P97266 whole entry): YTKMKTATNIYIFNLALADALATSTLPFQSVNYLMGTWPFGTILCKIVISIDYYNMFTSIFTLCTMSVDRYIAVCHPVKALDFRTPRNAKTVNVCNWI
In short: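 Male guinea pig brain minus cerebellum, homogenized in 50 mM Tris (pH 7.4), preincubated 37 °C for 45 min; 18 mg tissue per tube. [3H]DAGO 0.6 nM, 40 min at 25 °C, then GF/B filtration. Nonspecific binding defined with […] bremazocine. Six or more concentrations, each in triplicate; IC50 by probit analysis.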

[3] = system: Mus musculus; assay: The compound was evaluated for the analgesic activity by tail-flick test after subcutaneous administration in mouse; value ranges from 2.69-17.0; type: functional; settings: sc
[4] = molecular target: Kappa-type opioid receptor (Cavia porcellus, UniProt P41144); assay: Evaluated for the inhibition of [3H]EKC binding to Opioid receptor kappa 1 of guinea pig brain
Sequence of Kappa-type opioid receptor (P41144 whole entry): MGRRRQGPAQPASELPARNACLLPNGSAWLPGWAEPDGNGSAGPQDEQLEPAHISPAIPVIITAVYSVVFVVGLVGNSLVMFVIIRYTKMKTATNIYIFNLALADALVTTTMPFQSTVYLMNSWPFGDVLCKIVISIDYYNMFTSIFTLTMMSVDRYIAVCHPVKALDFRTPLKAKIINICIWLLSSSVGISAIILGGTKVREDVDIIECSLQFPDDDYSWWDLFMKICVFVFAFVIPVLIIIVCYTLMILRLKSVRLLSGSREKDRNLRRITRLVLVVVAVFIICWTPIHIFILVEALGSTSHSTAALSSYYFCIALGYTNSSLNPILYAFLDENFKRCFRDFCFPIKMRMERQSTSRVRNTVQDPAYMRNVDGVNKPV

[5] = system: Mus musculus; assay: The compound was evaluated for the analgesic activity by tail-flick test after subcutaneous administration of compound in mouse; value ranges from 0.21-1.06; type: functional; settings: sc
[6] = system: Mus musculus; assay: The compound was evaluated for the analgesic activity by tail-flick test after icv administration of compound in mouse; value ranges from 6.1-11.4; type: functional
[7] = system: Mus musculus; assay: The compound was evaluated for the analgesic activity by tail-flick test after icv administration of compound in mouse; value ranges from 0.51-9.7; type: functional
[8] = system: Mus musculus; assay: The compound was evaluated for the analgesic activity by tail-flick test after subcutaneous administration of compound in mouse; value ranges from 0.31-1.09; type: functional; settings: sc
[9] = system: Mus musculus; assay: The compound was evaluated for the analgesic activity by tail-flick test after icv administration of compound in mouse; value ranges from 5.5-16.3; type: functional
[10] = system: Mus musculus; assay: The compound was evaluated for the analgesic activity by tail-flick test after subcutaneous administration of compound in mouse; value ranges from 2.60-17.0; type: functional; settings: sc
[11] = molecular target: Mu-type opioid receptor (Cavia porcellus) (UniProt P97266); assay: Relative potency with respect to morphine was evaluated for mu-receptor of guinea pig brain
Sequence of Mu-type opioid receptor (Cavia porcellus) (P97266 whole entry): as the sequence (P97266 whole entry) above

[12] = system: Mus musculus; assay: Relative potency was determined for the compound with respect to morphine activity (1) after icv administration; type: functional
[13] = system: Mus musculus; assay: The compound was evaluated for the analgesic activity by tail-flick test after icv administration of compound in mouse; value ranges from 2.8-12.6; type: functional
[14] = system: Mus musculus; assay: Relative potency was determined for the compound with respect to morphine activity (1) after subcutaneous administration; type: functional
[15] = system: Mus musculus; assay: The compound was evaluated for the analgesic activity by tail-flick test after subcutaneous administration of compound in mouse; value ranges from 0.28-0.80; type: functional; settings: sc
[16] = system: Mus musculus; assay: The compound was evaluated for the analgesic activity by tail-flick test after subcutaneous administration of compound in mouse; value ranges from 1.40-4.89; type: functional; settings: sc
[17] = system: Mus musculus; assay: The compound was evaluated for the analgesic activity by tail-flick test after icv administration of compound in mouse; value ranges from 11.8-23; type: functional
[18] = system: Mus musculus; assay: The compound was evaluated for the analgesic activity by tail-flick test after subcutaneous administration of compound in mouse; value ranges from 2.51-17.4; type: functional; settings: sc
[19] = system: Mus musculus; assay: The compound was evaluated for the analgesic activity by tail-flick test after icv administration of compound in mouse; value ranges from 34-72; type: functional
[20] = system: Mus musculus; assay: The compound was evaluated for the analgesic activity by tail-flick test after icv administration of compound in mouse; value ranges from […]-[…]; type: functional
[21] = system: Mus musculus; assay: The compound was evaluated for the analgesic activity by tail-flick test after subcutaneous administration of compound in mouse; value ranges from 0.48-1.51; type: functional; settings: sc
[22] = system: Mus musculus; assay: The compound was evaluated for the analgesic activity by tail-flick test after subcutaneous administration of compound in mouse; value ranges from 26.7-99.1; type: functional; settings: sc
[23] = system: Mus musculus; assay: The compound was evaluated for the analgesic activity by tail-flick test after icv administration of compound in mouse; value ranges from 46.4-120; type: functional
[24] = system: Mus musculus; assay: The compound was evaluated for the analgesic activity by tail-flick test after icv administration of compound in mouse; value ranges from 6.6-27.1; type: functional
In short: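 Swiss-Webster mice (23-25 g), tail immersed in 55 °C water, reaction time read before and at various times after icv dosing in saline (4 µL); 10 s cutoff. % analgesia = [(T − T0)/(10 − T0)] × 100. At least four doses, at least eight mice per dose; ED50 estimated at time of peak activity. Opioid specificity checked by naloxone pretreatment (0.5-1 mg/kg sc).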

[25] = system: Mus musculus; assay: The compound was evaluated for the analgesic activity by tail-flick test after icv administration of compound in mouse; value ranges from 27-40.8; type: functional
[26] = system: Mus musculus; assay: The compound was evaluated for the analgesic activity by tail-flick test after subcutaneous administration of compound in mouse; value ranges from 2.64-10.0; type: functional; settings: sc
[27] = species: Mus musculus; assay: animal or person; settings: Tail, sc
[28] = system: Mus musculus; assay: The compound was evaluated for the analgesic activity by tail-flick test after icv administration of compound in mouse; value ranges from 2550-4200; type: functional
[29] = system: Mus musculus; assay: The compound was evaluated for the analgesic activity by tail-flick test after subcutaneous administration of compound in mouse; value ranges from 2.92-8.75; type: functional; settings: sc
[30] = system: Mus musculus; assay: The compound was evaluated for the analgesic activity by tail-flick test after icv administration of compound in mouse; value ranges from 31-85; type: functional
[31] = system: Mus musculus; assay: The compound was evaluated for the analgesic activity by tail-flick test after subcutaneous administration of compound in mouse; value ranges from 0.54-0.83; type: functional; settings: sc
[32] = system: Mus musculus; assay: The compound was evaluated for the analgesic activity by tail-flick test after icv administration of compound in mouse; value ranges from 1.35-3.36; type: functional
[33] = system: Mus musculus; assay: The compound was evaluated for the analgesic activity by tail-flick test after icv administration of compound in mouse; value ranges from 14.8-58; type: functional
[34] = system: Mus musculus; assay: The compound was evaluated for the analgesic activity by tail-flick test after subcutaneous administration of compound in mouse; value ranges from 3.48-14.95; type: functional; settings: sc

Compound	IC50 [2] [µM]	IC50 [4] [µM]	Relative potency [11]	Relative potency [12]	Relative potency [14]	further results
C[S+]([O-])CC[C@H](NC(=O)[C@@H](N)Cc1ccc(O)cc1)C(=O)N[C@@H](Cc1ccccc1)C(=O)NCC(=O)O (stereo not given in full) (H-Y[Met(O)]FG-OH)	0.061	> 10	–	–	–	ED50 [1]: 20.5 pmol/mouse; ED50 [3]: 4.64 µmol/kg
CC(NC(=O)[C@H](Cc1ccccc1)NC(=O)[C@H](CC[S+](C)[O-])NC(=O)[C@@H](N)Cc1ccc(O)cc1)C(=O)O (stereo not given in full) (H-Y[Met(O)]F[ξA]-OH)	0.12	> 10	–	–	–	ED50 [5]: 0.36 µmol/kg; ED50 [6]: 8.4 pmol/mouse
C[S+]([O-])CC[C@H](NC(=O)[C@H](Cc1ccc(O)cc1)N=C(N)N)C(=O)N[C@@H](Cc1ccccc1)C(=O)NCC(N)=O (stereo not given in full)	0.005	> 10	–	–	–	ED50 [7]: 2 pmol/mouse; ED50 [8]: 0.53 µmol/kg
COC(=O)CNC(=O)[C@H](Cc1ccccc1)NC(=O)[C@H](CC[S+](C)[O-])NC(=O)[C@@H](N)Cc1ccc(O)cc1 (stereo not given in full) (H-Y[Met(O)]FG-OMe)	0.005	> 10	–	–	–	ED50 [9]: 10 pmol/mouse; ED50 [10]: 4.21 µmol/kg
CN(CC(N)=O)C(=O)[C@H](Cc1ccccc1)NC(=O)[C@H](CC[S+](C)[O-])NC(=O)[C@@H](N)Cc1ccc(O)cc1 (stereo not given in full) (H-Y[Met(O)]F[Sar]-NH2)	0.006	> 10	0.67	561	22.5	ED50 [13]: 5.5 pmol/mouse; ED50 [15]: 0.48 µmol/kg
COC(=O)CNC(=O)[C@H](Cc1ccccc1)NC(=O)[C@H](CC[S+](C)[O-])NC(=O)[C@H](Cc1ccc(O)cc1)N=C(N)N (stereo not given in full)	0.0235	> 10	–	–	–	ED50 [16]: 2.39 µmol/kg; ED50 [17]: 15.5 pmol/mouse
CN(CC(=O)O)C(=O)[C@H](Cc1ccccc1)NC(=O)[C@H](CC[S+](C)[O-])NC(=O)[C@@H](N)Cc1ccc(O)cc1 (stereo not given in full) (H-Y[Met(O)]F[Sar]-OH)	0.077	> 10	0.05	67	2.3	ED50 [18]: 4.63 µmol/kg; ED50 [19]: 45.8 pmol/mouse
COC(=O)CN(C)C(=O)[C@H](Cc1ccccc1)NC(=O)[C@H](CC[S+](C)[O-])NC(=O)[C@H](Cc1ccc(O)cc1)N=C(N)N (stereo not given in full)	0.023	> 10	0.17	81	14.4	ED50 [20]: 38.1 pmol/mouse; ED50 [21]: 0.75 µmol/kg
C[C@@H](NC(=O)[C@@H](N)Cc1ccc(O)cc1)C(=O)N[C@@H](Cc1ccccc1)C(=O)NCC(N)=O (H-Y[dA]FG-NH2) [listing 1 of 2 here]	0.0367	> 10	–	–	–	–
C[C@@H](NC(=O)[C@@H](N)Cc1ccc(O)cc1)C(=O)N[C@@H](Cc1ccccc1)C(=O)NCC(N)=O (H-Y[dA]FG-NH2) [listing 2 of 2 here]	–	–	–	45	0.2	ED50 [22]: 60.3 µmol/kg; ED50 [23]: 68.8 pmol/mouse
C[C@@H](NC(=O)[C@@H](N)Cc1ccc(O)cc1)C(=O)N[C@@H](Cc1ccccc1)C(=O)NCC(=O)N[C@@H](Cc1ccc(O)cc1)C(=O)N1CCC[C@H]1C(=O)N[C@@H](CO)C(N)=O [DERMORPHIN]	0.0057	> 10	–	–	–	ED50 [24]: 11.4 pmol/mouse
CC(NC(=O)[C@H](Cc1ccccc1)NC(=O)[C@H](CC[S+](C)[O-])NC(=O)[C@@H](N)Cc1ccc(O)cc1)C(N)=O (stereo not given in full) (H-Y[Met(O)]F[ξA]-NH2)	0.017	> 10	0.24	93	2.5	ED50 [25]: 33 pmol/mouse; ED50 [26]: 4.38 µmol/kg
CN1CC[C@]23c4c5ccc(O)c4O[C@H]2[C@@H](O)C=C[C@H]3[C@H]1C5 [MORPHINE]	–	–	–	–	–	ED50 [27]: 10.8 µmol/kg; ED50 [28]: 3090 pmol/mouse
COC(=O)CN(C)C(=O)[C@H](Cc1ccccc1)NC(=O)[C@H](CC[S+](C)[O-])NC(=O)[C@@H](N)Cc1ccc(O)cc1 (stereo not given in full) (H-Y[Met(O)]F[Sar]-OMe)	0.006	> 10	0.67	64	2.7	ED50 [29]: 4.05 µmol/kg; ED50 [30]: 47.9 pmol/mouse
C[S+]([O-])CC[C@H](NC(=O)[C@@H](N)Cc1ccc(O)cc1)C(=O)N[C@@H](Cc1ccccc1)C(=O)NCC(N)=O (stereo not given in full) (H-Y[Met(O)]FG-NH2)	0.0063	> 10	–	–	–	ED50 [31]: 0.66 µmol/kg; ED50 [32]: 2.01 pmol/mouse
COC(=O)C(C)NC(=O)[C@H](Cc1ccccc1)NC(=O)[C@H](CC[S+](C)[O-])NC(=O)[C@@H](N)Cc1ccc(O)cc1 (stereo not given in full) (H-Y[Met(O)]F[ξA]-OMe)	0.009	> 10	–	–	–	ED50 [33]: 18.2 pmol/mouse; ED50 [34]: 5.16 µmol/kg
C[C@H](NC(=O)[C@@H](N)Cc1ccc(O)cc1)C(=O)N[C@@H](Cc1ccccc1)C(=O)NCC(N)=O (H-YAFG-NH2)	–	–	0.11	–	–	–
